Reference: ChEMBL document CHEMBL2021838, “Solvent effect on copper-catalyzed azide-alkyne cycloaddition (CuAAC): synthesis of novel triazolyl substituted quinolines as potential anticancer agents” (Bioorg Med Chem Lett, 2012)

Experiments:
K562 [1] = assay: Antiproliferative activity against human K562 cells assessed as cell growth inhibition at 10 uM after 24 hrs by MTT assay; format: functional; conditions: K562, 24 h, read-out: GI
Procedure, shortened: (§1)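 MTT viability assay. Cells seeded at 5 × 10³ per well and cultured with or without compound for 24 h. MTT (5 mg/ml in PBS) was then added in fresh medium and incubated 2 h at 37 °C, followed by DMSO and 1 min agitation. Absorbance was read at 570 nm. Percent inhibition of proliferation was calculated relative to the untreated control. Dose-response used […].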

MDA-MB-231 [2] = assay: Antiproliferative activity against human MDA-MB-231 cells assessed as cell growth inhibition at 1 uM after 24 hrs by MTT assay; format: functional; conditions: MDA-MB-231, 24 h, read-out: GI; procedure, shortened: as §1
K562 [3] = assay: Antiproliferative activity against human K562 cells assessed as cell growth inhibition at 1 uM after 24 hrs by MTT assay; format: functional; conditions: K562, 24 h, read-out: GI; procedure, shortened: as §1
MDA-MB-231 [4] = assay: Antiproliferative activity against human MDA-MB-231 cells assessed as cell growth inhibition at 10 uM after 24 hrs by MTT assay; format: functional; conditions: MDA-MB-231, 24 h, read-out: GI; procedure, shortened: as §1
K562 [5] = assay: Antiproliferative activity against human K562 cells assessed as cell growth inhibition at 0.1 uM after 24 hrs by MTT assay; format: functional; conditions: K562, 24 h, read-out: GI; procedure, shortened: as §1
K562 [6] = assay: Antiproliferative activity against human K562 cells assessed as cell growth inhibition after 24 hrs by MTT assay; format: functional, cell-based; conditions: K562, 24 h; procedure, shortened: as §1
K562 [7] = assay: Antiproliferative activity against human K562 cells assessed as cell growth inhibition at 0.01 uM after 24 hrs by MTT assay; format: functional; conditions: K562, 24 h, read-out: GI; procedure, shortened: as §1
K562 [8] = assay: Antiproliferative activity against human K562 cells assessed as cell growth inhibition at 0.5 uM after 24 hrs by MTT assay; format: functional; conditions: K562, 24 h, read-out: GI; procedure, shortened: as §1
MDA-MB-231 [9] = assay: Antiproliferative activity against human MDA-MB-231 cells assessed as cell growth inhibition after 24 hrs by MTT assay; format: functional, cell-based; conditions: MDA-MB-231, 24 h; procedure, shortened: as §1
MDA-MB-231 [10] = assay: Antiproliferative activity against human MDA-MB-231 cells assessed as cell growth inhibition at 0.01 uM after 24 hrs by MTT assay; format: functional; conditions: MDA-MB-231, 24 h, read-out: GI; procedure, shortened: as §1
MDA-MB-231 [11] = assay: Antiproliferative activity against human MDA-MB-231 cells assessed as cell growth inhibition at 0.1 uM after 24 hrs by MTT assay; format: functional; conditions: MDA-MB-231, 24 h, read-out: GI; procedure, shortened: as §1
MDA-MB-231 [12] = assay: Antiproliferative activity against human MDA-MB-231 cells assessed as cell growth inhibition at 0.5 uM after 24 hrs by MTT assay; format: functional; conditions: MDA-MB-231, 24 h, read-out: GI; procedure, shortened: as §1

| SMILES | inhibition of growth at 10 µM (K562 [1]) | inhibition of growth at 1 µM (MDA-MB-231 [2]) | inhibition of growth at 1 µM (K562 [3]) | inhibition of growth at 10 µM (MDA-MB-231 [4]) | also measured |
| --- | --- | --- | --- | --- | --- |
| c1ccc(-c2cn(-c3cc4nnnn4c4ccccc34)nn2)cc1 | 29.9% | 52.5% | 20.6% | 56% |  |
| Cc1ccc(-c2cn(-c3cc4nnnn4c4ccccc34)nn2)cc1 | 44.1% | 47.7% | 20.6% | 54% |  |
| c1ccc(CCc2cn(-c3cc4nnnn4c4ccccc34)nn2)cc1 | 38.1% | 50.5% | 26.7% | 60.8% |  |
| OCc1cn(-c2cc3nnnn3c3ccccc23)nn1 | 36.9% | 45.8% | 21.8% | 46.8% |  |
| OCCCc1cn(-c2cc3nnnn3c3ccccc23)nn1 | 52.4% | 42% | 47.1% | 46.1% | inhibition of growth at 0.1 µM (K562 [5]): 22%; IC50 (K562 [6]): 4600 nM; inhibition of growth at 0.01 µM (K562 [7]): 9%; inhibition of growth at 0.5 µM (K562 [8]): 30% |
| ClCCCc1cn(-c2cc3nnnn3c3ccccc23)nn1 | 35.2% | 60.2% | 19.9% | 70.1% | IC50 (MDA-MB-231 [9]): 800 nM; inhibition of growth at 0.01 µM (MDA-MB-231 [10]): 11%; inhibition of growth at 0.1 µM (MDA-MB-231 [11]): 24%; inhibition of growth at 0.5 µM (MDA-MB-231 [12]): 46% |
| CCCCc1cn(-c2cc3nnnn3c3ccccc23)nn1 | 34.1% | 55.3% | 28.2% | 57.1% |  |
| CCCCCCc1cn(-c2cc3nnnn3c3ccccc23)nn1 | 37.4% | 49.7% | 19.1% | 53.4% |  |
| CCCCCc1cn(-c2cc(-n3cc(CCCCC)nn3)c3ccccc3n2)nn1 | < 30% |  |  | < 30% |  |
| ClCCCc1cn(-c2cc(-n3cc(CCCCl)nn3)c3ccccc3n2)nn1 | < 30% |  |  | < 30% |  |
| CCCCc1cn(-c2cc(-n3cc(CCCC)nn3)c3ccccc3n2)nn1 | < 30% |  |  | < 30% |  |
| CCCCCCc1cn(-c2cc(-n3cc(CCCCCC)nn3)c3ccccc3n2)nn1 | < 30% |  |  | < 30% |  |
